Assay [1] has as its target T1, Orexin/Hypocretin receptor type 1 (Homo sapiens) (UniProt O43613).
T1 sequence (whole entry): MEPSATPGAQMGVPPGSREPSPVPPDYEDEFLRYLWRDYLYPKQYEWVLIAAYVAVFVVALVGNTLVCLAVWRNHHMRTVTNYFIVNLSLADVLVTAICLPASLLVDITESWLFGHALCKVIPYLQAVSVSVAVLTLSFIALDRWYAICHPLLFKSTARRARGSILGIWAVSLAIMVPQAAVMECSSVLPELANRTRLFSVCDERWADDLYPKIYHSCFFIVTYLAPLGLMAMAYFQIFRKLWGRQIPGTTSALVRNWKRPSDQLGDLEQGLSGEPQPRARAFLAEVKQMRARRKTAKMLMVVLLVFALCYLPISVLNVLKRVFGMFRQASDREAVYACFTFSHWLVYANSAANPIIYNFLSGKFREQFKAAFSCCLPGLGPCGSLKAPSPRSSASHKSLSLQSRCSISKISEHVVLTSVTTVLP
Put plainly: Agonist activity at OX1 receptor expressed in CHO cells at 10 uM by FlexStation assay. It is filed as functional, cell-based. The essentials: (§1)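 Separate cell lines stably expressing OX1 or OX2 receptor were loaded with calcium-sensitive dye for 1 h. Compounds were tested alone at 10 µM for intrinsic agonist activity, read as a rise in fluorescence (intracellular calcium) on the FlexStation.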

Assay [2] has as its target T2, Orexin receptor type 2 (Homo sapiens) (UniProt O43614).
T2 sequence (whole entry): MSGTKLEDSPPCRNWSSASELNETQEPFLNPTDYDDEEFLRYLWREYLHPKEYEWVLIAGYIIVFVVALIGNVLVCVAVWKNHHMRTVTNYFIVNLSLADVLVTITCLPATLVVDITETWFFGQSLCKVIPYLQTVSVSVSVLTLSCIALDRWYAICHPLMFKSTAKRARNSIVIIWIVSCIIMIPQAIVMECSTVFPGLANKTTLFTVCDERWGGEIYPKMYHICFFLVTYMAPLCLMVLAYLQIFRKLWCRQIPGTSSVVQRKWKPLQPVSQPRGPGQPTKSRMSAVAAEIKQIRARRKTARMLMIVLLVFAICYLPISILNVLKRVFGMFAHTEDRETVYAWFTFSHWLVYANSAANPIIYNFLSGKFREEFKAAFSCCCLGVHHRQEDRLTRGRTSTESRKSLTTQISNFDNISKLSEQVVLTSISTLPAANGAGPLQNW
Put plainly: Agonist activity at OX2 receptor expressed in CHO cells at 10 uM by FlexStation assay. The class given is functional, cell-based. The essentials:
as §1

Assay [3] addresses T1, Orexin/Hypocretin receptor type 1 (Homo sapiens). Put plainly: Antagonist activity at OX1 receptor expressed in CHO cells assessed as inhibition of orexin-A-induced calcium mobilization by FlexStation assay. It is filed as functional, cell-based. The essentials: (§2)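 Cells stably expressing OX1 or OX2 receptor, dye-loaded 1 h. EC50s came from a three-parameter logistic fit. Ke = [L]/(DR−1), DR = A'/A. Duplicates; ≥3 (OX1) or ≥2 (OX2) independent experiments.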

Assay [4] addresses T2, Orexin receptor type 2 (Homo sapiens). In words: Antagonist activity at OX2 receptor expressed in CHO cells assessed as inhibition of orexin-A-induced calcium mobilization by FlexStation assay. It is filed as functional, cell-based. In outline: as §2
Assay [5] is described as follows: Selectivity ratio of Ke for OX2 receptor to Ke for OX1 receptor.

Active and inactive are the calls of the source. The calls are words filed in the database; no cut-off is given here.

With `CN(C)c1ccc(CC(=O)Nc2ccnc3c(F)cccc23)cc1`, the result in assay [1] and in assay [2] was inactive. Moreover, the Ke in assay [3] and in assay [4] was over 10000 nM in each case.

Turning to `Cc1nc2ccc(NC(=O)Nc3ccnc4cccnc34)cc2o1`, the result in assay [1] and in assay [2] was inactive. Also, the values for the Ke in assay [3] and in assay [4] were 45 nM and 1190 nM, respectively. Besides, the Ratio Ke in assay [5] came out at 50.

With `O=C(Nc1ccc2c(c1)OCO2)Nc1ccnc2c(F)cccc12`, the outcome in assay [1] and in assay [2] was inactive. For the same molecule, the Ke was 13.4 nM in assay [3] and 1620 nM in assay [4].

Regarding `COc1ccc(NC(=O)Nc2ccnc3c(F)cccc23)cc1OC`, the outcome in assay [1] and in assay [2] was inactive. For the same molecule, the Ke in assay [3] is 965 nM; in assay [4], over 10000 nM. Also, the Ratio Ke in assay [5] was over 10.

(Values after ChEMBL document CHEMBL1770060, “Diaryl urea analogues of SB-334867 as orexin-1 receptor antagonists” (Bioorg Med Chem Lett, 2011).)
